In ChEMBL document CHEMBL1148778, “Synthesis and characterization of nonsteroidal glucocorticoid receptor modulators for multiple myeloma” (J Med Chem, 2007):

Experiments:
[1] = target: T1, Glucocorticoid receptor (Homo sapiens, UniProt P04150); experiment: Agonist activity at human GR expressed in CV1 cells by GRE activation assay; type: functional, cell-based, CV-1
T1 sequence (P04150 whole entry): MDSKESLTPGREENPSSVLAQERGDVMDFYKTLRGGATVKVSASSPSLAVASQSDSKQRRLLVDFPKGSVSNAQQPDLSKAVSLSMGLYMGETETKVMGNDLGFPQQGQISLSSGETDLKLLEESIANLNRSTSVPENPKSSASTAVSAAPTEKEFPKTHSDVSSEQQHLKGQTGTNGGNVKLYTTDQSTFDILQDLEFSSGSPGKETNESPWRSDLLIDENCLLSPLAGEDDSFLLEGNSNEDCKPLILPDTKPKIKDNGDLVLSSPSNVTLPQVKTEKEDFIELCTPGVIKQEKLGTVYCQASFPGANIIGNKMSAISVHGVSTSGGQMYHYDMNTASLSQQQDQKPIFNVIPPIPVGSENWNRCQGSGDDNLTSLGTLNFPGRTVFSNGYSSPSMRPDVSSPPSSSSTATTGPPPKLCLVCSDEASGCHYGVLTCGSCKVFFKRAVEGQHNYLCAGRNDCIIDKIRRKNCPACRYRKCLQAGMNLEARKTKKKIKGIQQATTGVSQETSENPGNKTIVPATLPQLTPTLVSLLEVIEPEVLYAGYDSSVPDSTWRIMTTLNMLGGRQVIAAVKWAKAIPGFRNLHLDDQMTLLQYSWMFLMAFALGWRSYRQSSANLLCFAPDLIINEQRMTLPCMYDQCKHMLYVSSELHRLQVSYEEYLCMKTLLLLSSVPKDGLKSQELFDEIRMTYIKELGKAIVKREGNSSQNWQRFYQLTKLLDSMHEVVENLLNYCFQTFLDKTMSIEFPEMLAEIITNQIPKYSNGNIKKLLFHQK

[2] = system: RPMI-8226; experiment: Antiproliferative activity against human RPMI8226 cells after 4 days relative to Dexamethasone; type: functional
[3] = target: T1, Glucocorticoid receptor; experiment: Activity at human GR expressed in NHDFneo cells assessed as inhibition of IL-6 production; type: cell-based
[4] = target: T2, Mineralocorticoid receptor (Homo sapiens, UniProt P08235); experiment: Binding affinity to MR
T2 sequence (P08235 whole entry): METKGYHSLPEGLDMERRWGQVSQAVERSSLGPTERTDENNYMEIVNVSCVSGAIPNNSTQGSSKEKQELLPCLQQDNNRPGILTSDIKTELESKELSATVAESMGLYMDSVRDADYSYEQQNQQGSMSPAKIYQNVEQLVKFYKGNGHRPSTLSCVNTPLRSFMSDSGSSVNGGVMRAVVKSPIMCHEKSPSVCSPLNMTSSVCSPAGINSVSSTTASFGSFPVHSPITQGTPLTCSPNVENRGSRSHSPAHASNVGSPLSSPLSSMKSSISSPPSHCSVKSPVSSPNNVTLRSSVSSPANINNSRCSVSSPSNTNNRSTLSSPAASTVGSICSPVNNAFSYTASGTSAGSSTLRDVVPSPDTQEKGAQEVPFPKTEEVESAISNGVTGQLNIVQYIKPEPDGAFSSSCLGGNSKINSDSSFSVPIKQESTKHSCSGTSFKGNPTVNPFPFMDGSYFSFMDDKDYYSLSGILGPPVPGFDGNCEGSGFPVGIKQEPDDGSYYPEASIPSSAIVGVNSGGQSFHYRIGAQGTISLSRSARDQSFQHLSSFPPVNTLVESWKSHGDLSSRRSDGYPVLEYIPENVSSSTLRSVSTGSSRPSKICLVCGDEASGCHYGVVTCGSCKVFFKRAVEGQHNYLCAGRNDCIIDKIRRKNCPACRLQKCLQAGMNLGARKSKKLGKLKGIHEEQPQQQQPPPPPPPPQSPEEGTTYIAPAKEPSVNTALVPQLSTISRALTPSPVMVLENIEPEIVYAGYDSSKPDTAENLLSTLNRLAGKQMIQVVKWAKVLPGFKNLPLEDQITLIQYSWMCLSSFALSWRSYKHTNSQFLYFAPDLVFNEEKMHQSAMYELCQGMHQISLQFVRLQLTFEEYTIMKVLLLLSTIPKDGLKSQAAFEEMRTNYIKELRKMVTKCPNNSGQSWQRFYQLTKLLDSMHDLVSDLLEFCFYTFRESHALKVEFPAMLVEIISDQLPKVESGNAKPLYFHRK
In short: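 Competitive binding assays on PR and MR. Values are means of at least three separate experiments, each with triplicate determinations, ± SEM. A value without SEM comes from a single determination.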

[5] = target: T1, Glucocorticoid receptor; experiment: Binding affinity to GR
[6] = target: T3, Androgen receptor (Homo sapiens, UniProt P10275); experiment: Binding affinity to AR
T3 sequence (P10275 whole entry): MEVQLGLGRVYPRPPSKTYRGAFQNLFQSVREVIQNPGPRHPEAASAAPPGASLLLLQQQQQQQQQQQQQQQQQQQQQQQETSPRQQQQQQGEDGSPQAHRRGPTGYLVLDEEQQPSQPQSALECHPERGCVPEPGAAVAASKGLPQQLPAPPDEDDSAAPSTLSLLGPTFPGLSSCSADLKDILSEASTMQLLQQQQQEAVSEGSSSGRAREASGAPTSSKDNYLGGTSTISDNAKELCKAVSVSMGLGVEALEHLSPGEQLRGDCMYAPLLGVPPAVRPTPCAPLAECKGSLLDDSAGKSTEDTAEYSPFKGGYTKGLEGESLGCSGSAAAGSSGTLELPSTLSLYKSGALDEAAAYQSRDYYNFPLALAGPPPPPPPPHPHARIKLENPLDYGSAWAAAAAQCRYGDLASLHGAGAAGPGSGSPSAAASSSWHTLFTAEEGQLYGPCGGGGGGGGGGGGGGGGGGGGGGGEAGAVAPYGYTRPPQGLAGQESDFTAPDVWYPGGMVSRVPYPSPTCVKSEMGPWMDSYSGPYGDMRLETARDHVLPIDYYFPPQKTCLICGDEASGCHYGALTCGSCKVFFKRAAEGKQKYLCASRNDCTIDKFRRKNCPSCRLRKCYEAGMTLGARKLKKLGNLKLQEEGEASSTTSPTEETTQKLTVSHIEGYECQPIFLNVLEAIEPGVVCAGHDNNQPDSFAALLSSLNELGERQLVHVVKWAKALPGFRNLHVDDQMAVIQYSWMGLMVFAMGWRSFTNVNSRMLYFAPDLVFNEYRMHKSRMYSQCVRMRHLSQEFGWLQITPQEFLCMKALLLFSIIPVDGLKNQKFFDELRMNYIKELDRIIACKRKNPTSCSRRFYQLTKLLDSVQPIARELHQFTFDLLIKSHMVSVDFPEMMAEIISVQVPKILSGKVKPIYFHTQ

Row | SMILES | EC50 [1] [nM] | Efficacy [2] [%] | IC50 [3] [nM] | Ki [4] [nM] | Ki [5] [nM] | Ki [6] [nM]
1 | CO/N=C(\C)c1ccsc1/C=C1\Oc2ccc(O)c(OC)c2-c2ccc3c(c21)C(C)=CC(C)(C)N3 | 0.1 | 101 | 0.2 | 48 | 1.1 | 110
2 | COc1c(O)ccc2c1-c1ccc3c(c1/C(=C/c1sccc1CO)O2)C(C)=CC(C)(C)N3 | 0.2 | 99 | 0.2 | 980 | 0.7 | 290
3 | COCc1ccsc1/C=C1\Oc2ccc(O)c(OC)c2-c2ccc3c(c21)C(C)=CC(C)(C)N3 | 0.2 | 98 | 0.2 | 10 | 0.2 | 150
